# Data reported in PubChem BioAssay AID492974 (The Scripps Research Institute Molecular Screening Center, 2010).
# Active and inactive are the calls of the source.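 The calls were made as follows: active = inhibition of the enzyme above 50%; inactive = the rest.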
# Target: Aspartyl aminopeptidase (Plasmodium falciparum (isolate 3D7)) (UniProt Q8I2J3)
# Test: recombinant PfM18AAP inhibitors, late-stage follow-up, biochemical, fluorescence, powder samples, assay provider (AID 492974)
# Conditions: H-Glu-NHMec fluorogenic substrate, at 5 µM, stronger effect = higher value
# In short: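 system = recombinant Plasmodium falciparum M18 aspartyl aminopeptidase (rPfM18AAP), purified enzyme | input = rPfM18AAP at 1 µg/mL final | detection = kinetic fluorescence of NHMec release, excitation 370 nm, emission 460 nm, 1-min reads | reagent = fluorogenic substrate H-Glu-NHMec, 50 µM final | timing = 10 min compound–enzyme preincubation, then 30 min kinetic read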
# Aspartyl aminopeptidase (Plasmodium falciparum (isolate 3D7)), sequence (Q8I2J3 whole entry, looked up): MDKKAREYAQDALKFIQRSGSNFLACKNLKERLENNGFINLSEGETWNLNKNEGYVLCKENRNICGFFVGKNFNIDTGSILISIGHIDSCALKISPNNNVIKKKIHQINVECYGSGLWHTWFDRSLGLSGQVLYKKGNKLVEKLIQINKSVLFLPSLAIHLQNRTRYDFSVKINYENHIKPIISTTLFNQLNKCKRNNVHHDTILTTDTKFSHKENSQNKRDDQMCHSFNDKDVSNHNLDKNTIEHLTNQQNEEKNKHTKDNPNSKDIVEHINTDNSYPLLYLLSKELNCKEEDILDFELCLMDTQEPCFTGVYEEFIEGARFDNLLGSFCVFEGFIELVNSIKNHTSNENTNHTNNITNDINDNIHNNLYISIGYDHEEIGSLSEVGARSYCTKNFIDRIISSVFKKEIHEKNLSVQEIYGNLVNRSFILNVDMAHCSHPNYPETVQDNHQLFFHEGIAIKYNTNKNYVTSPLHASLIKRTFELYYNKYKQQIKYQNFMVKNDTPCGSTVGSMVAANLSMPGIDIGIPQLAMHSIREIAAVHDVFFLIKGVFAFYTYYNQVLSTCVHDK
row,Structure (SMILES),inhibition
1,Cc1cc(OCC(=O)Nn2cnnc2)ccc1Br,55%
2,Oc1ccc(C2=Nn3c(nnc3-c3ccco3)SC2)cc1O,52%
3,O=c1c(O)c(-c2ccc(O)c(O)c2)oc2cc(O)cc(O)c12,43% (inactive)
4,Cc1ccc(-n2c(O)c(/C=N/n3cnnc3)c3ccccc3c2=O)cc1,18% (inactive)
5,O=c1[nH]c(=S)[nH]c(O)c1/C=C1\C=c2ccccc2=N1,42% (inactive)
6,COc1cc([N+](=O)[O-])ccc1NC(=O)Nn1cnnc1,4% (inactive)
7,COc1cc(Br)cc(/C=N/c2ncn[nH]2)c1O,0% (inactive)
8,O=C(O)CSc1ncn[nH]1,0% (inactive)
9,CN1C(=O)N(c2cccc3ccccc23)C(n2cncn2)C1(C)C (stereo unspecified),5% (inactive)
10,O=C(Nc1ccc(Cl)cc1Cl)Nn1cnnc1,48% (inactive)
11,CN1CCc2cccc3c2[C@@H]1Cc1ccc(O)c(O)c1-3,35% (inactive)
12,Cc1cc(C)n2c(=S)[nH]nc2n1,30% (inactive)
13,Cc1nc(-c2ccc(O)c(O)c2)cs1,74%
14,O=C(CNC(=O)c1ccccc1)NCCc1ccc(O)c(O)c1,50%
15,O=C(Nc1cccc(C(F)(F)F)c1)Nn1cnnc1,27% (inactive)
16,Cc1nc2ccccn2c1C(=O)NNC(=O)Nc1ccccc1,11% (inactive)
17,COc1cccc(-c2cc(C(=O)Nn3cnnc3)c3ccccc3n2)c1,25% (inactive)
18,O=C(O)c1cn[nH]c1-n1cnnn1,2% (inactive)
19,COC(=O)CN(n1cnnc1)S(=O)(=O)c1ccccc1,0% (inactive)
20,O=c1[nH]c(CSc2ncn[nH]2)nc2ccccc12,0% (inactive)
21,O=C(CSc1nc2ccccc2c(=O)[nH]1)c1ccc(O)c(O)c1,10% (inactive)
22,Oc1ccc(-c2csc(-c3ccccc3)n2)cc1O,90%
23,O=C(Nn1cnnc1)c1csc2ccccc12,22% (inactive)
24,OC(Cn1cnnc1)c1ccccc1 (stereo unspecified),19% (inactive)
25,Cc1cc(=O)[nH]c(SCC(=O)c2ccc(O)c(O)c2)n1,0% (inactive)
26,Cc1ccc([N+](=O)[O-])cc1-c1[nH]c(-c2ccc(O)c(O)c2)nc1-c1ccccc1,83%

row,Structure (SMILES),inhibition
1,O=c1c2c([N+](=O)[O-])cc([N+](=O)[O-])cc2sn1Cc1ccccc1,44% (inactive)
2,CC(C)n1c(SCC(=O)Nc2nncs2)nnc1-c1ccco1,5% (inactive)
3,CCC(C)c1ccc(O)c(N)c1 (stereo unspecified),65%
4,O=C(Nc1ccccc1Cl)Nn1cnnc1,35% (inactive)
5,O=C(COc1ccccc1C(=O)N/N=C/c1ccc(O)c(O)c1)N/N=C/c1ccc(O)c(O)c1,76%
6,CCN(CC)S(=O)(=O)c1ccc(C(=O)Nn2cnnc2)cc1,26% (inactive)
7,O=C(O)c1ccc(O)c(O)c1,21% (inactive)
8,CCc1ccccc1NC(=S)Nn1cnnc1,6% (inactive)
9,S=C(Nc1cc(Cl)ccc1Cl)Nn1cnnc1,24% (inactive)
10,O=C(CSc1nn(-c2ccccc2)c(=S)s1)Nn1cnnc1,15% (inactive)
11,CCOC(=O)C1=C(CS(=O)(=O)c2ccc(F)cc2)NC(=O)NC1c1ccc(O)c(O)c1 (stereo unspecified),58%
12,O=C(Nc1cccc(Cl)c1Cl)Nn1cnnc1,29% (inactive)
13,NCCc1ccc(O)c(O)c1,40% (inactive)
14,O=C(Nc1ccc(Br)cc1Cl)Nn1cnnc1,71%
15,COc1ccc(C(=O)n2cnnc2N)cc1,4% (inactive)
16,CC1(C)CC(=O)c2c(oc3cc(O)c(O)cc23)C1,29% (inactive)
17,O=S(=O)(Nn1cnnc1)c1ccccc1,10% (inactive)
18,O=C(Nn1cnnc1)c1ccccc1-c1ccccc1,21% (inactive)
19,Oc1ccc(-c2csc(-c3cccnc3)n2)cc1O,81%
20,Cc1ccc(Cl)cc1NC(=S)Nn1cnnc1,17% (inactive)
21,COC(=O)CN(n1cnnc1)S(=O)(=O)c1ccccc1Cl,26% (inactive)
22,O=C(NC(=S)Nn1cnnc1)c1ccccc1Br,15% (inactive)
23,Cc1ccc(Cl)cc1NC(=O)Nn1cnnc1,35% (inactive)
24,CC1(C)CC2(CC(c3ccccc3F)c3ccc(O)c(O)c3O2)NC(=S)N1 (stereo unspecified),50%
25,Cc1cc(C)cc(C(=O)n2cnnc2N)c1,0% (inactive)
26,COc1cccc2c(SCC(=O)N/N=C/c3ccc(O)c(O)c3)cc(C)nc12,51%

row,Structure (SMILES),inhibition
1,COc1ccc(Cl)cc1NC(=O)Nn1cnnc1,22% (inactive)
2,Oc1ccc(CCNc2c3ccccc3nc3ccccc23)cc1O,52%
3,CS(=O)(=O)c1ccc2c(c1)sc1nc(=O)c(/C=C3/C=CC(=O)C(O)=C3)c(N)n12,55%
4,COC(=O)c1cc(C(=O)Nn2cnnc2)cc([N+](=O)[O-])c1,48% (inactive)
5,O=C(Nc1ccc([N+](=O)[O-])cc1)Nn1cnnc1,59%
6,COC(=O)CN(n1cnnc1)S(=O)(=O)c1ccc(C)cc1,0% (inactive)
7,COc1cc([N+](=O)[O-])ccc1NC(=S)Nn1cnnc1,52%
8,O=[N+]([O-])c1cc([N+](=O)[O-])c2cccnc2c1Oc1ccccc1O,16% (inactive)
9,Cc1cccc(NC(=S)Nn2cnnc2)c1C,13% (inactive)
10,Cc1c(Cl)cccc1NC(=O)Nn1cnnc1,10% (inactive)
11,COc1ccc2nc(C)cc(SCC(=O)N/N=C/c3ccc(O)c(O)c3)c2c1,63%
12,Nc1nncn1C(=O)CCCOc1ccc(Cl)cc1Cl,0% (inactive)
13,O=C(Nc1ccc(Cl)c(Cl)c1)Nn1cnnc1,63%
14,Oc1cc(O)c2c(c1)O[C@H](c1ccc(O)c(O)c1)[C@H](O)C2,49% (inactive)
15,Cc1ccc(NC(=S)Nn2cnnc2)c(C)c1,3% (inactive)
16,O=C(CSc1ncn[nH]1)Nc1nc(-c2ccccc2)ns1,7% (inactive)
17,Br/C(C=Nn1cnnc1)=C\c1ccccc1,17% (inactive)
18,Oc1ccc(-c2cn3ccccc3n2)cc1O,42% (inactive)
19,O=C(CSc1nnc(-c2ccccc2)o1)Nn1cnnc1,58%
20,Oc1ccc(/C=C/c2cc(O)cc(O)c2)cc1,50%
21,O=C(CSc1ncn[nH]1)OCN1C(=O)c2ccccc2C1=O,0% (inactive)
22,COc1ccc(NC(=O)NNC(=O)CCc2ccc(O)c(O)c2)cc1OC,23% (inactive)
23,CC1=NNC(=O)/C1=C\c1cn(-c2ccccc2)nc1-c1ccc(F)cc1,9% (inactive)
24,O=C(Nc1cc(Cl)ccc1Cl)Nn1cnnc1,54%
